According to ChEMBL document CHEMBL4342509, “New 8-Nitroquinolinone Derivative Displaying Submicromolar in Vitro Activities against Both Trypanosoma brucei and cruzi” (ACS Med Chem Lett, 2020):

How the values were obtained:
Leishmania infantum = assay: Antileishmanial activity against Leishmania infantum MHOM/MA/67/ITMAP-263 axenic amastigotes expressing luciferase plasmid assessed as reduction in parasite viability incubated for 48 hrs by Steady Glow reagent based luminescence assay; type: functional, organism-based; conditions: MHOM/MA/67/ITMAP-263, 48 h
[1] = tested on: Trypanosoma brucei brucei; assay: Antitrypanosomal activity against Trypanosoma brucei brucei AnTat 1.9 trypomastigotes assessed as reduction in parasite viability incubated for 69 hrs by Alamar Blue dye based assay; type: functional, organism-based; conditions: AnTat 1.9, 69 h
How it was run: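 Bloodstream AnTat 1.9 parasites grown at 37°C, 5% CO₂ in MEM with Earle's salts (Baltz-type) plus 0.5 mM mercaptoethanol, 1.5 mM L-cysteine, 0.05 mM bathocuproine sulfate and 20% heat-inactivated horse serum. EC50 from nonlinear regression, three independent experiments in duplicate.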

HepG2 = assay: (§1) Cytotoxicity against human HepG2 cells assessed as reduction in cell viability incubated for 72 hrs by MTT assay; type: cell-based; conditions: hepg2, 72 h
[2] = Selectivity index, ratio of CC50 for human HepG2 cells to EC50 for Trypanosoma brucei brucei trypomastigotes AnTat 1.9; type: toxicity; conditions: read-out: Ratio CC50/EC50
[3] = Electrochemical behavior of the compound assessed as redox potential corrected toward normal hydrogen electrode by cyclic voltammetry
[4] = Half life in NMRI mouse at 25 mg/Kg, ig measured up to 24 hrs by LCMS analysis; type: ADME; conditions: in vivo, po
Trypanosoma cruzi = assay: Antitrypanosomal activity against Trypanosoma cruzi CL Brener amastigotes infected in African green monkey Vero cells assessed as reduction in parasite growth incubated for 120 hrs at 24 hrs post-infection and measured on day 6 post-infection by hemocytometer based light microscopy; type: functional, organism-based
How it was run: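 Compounds, 2–4-fold serial dilutions over 0,1–25 µM final, applied for 120 h at 37°C. On day 6, released trypomastigotes pooled, centrifuged and counted by haemocytometer. EC50 by nonlinear regression; two experiments, triplicate wells.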

[5] = tested on: Trypanosoma brucei brucei; assay: Antitrypanosomal activity against blood stream form of Trypanosoma brucei brucei S427 trypomastigotes overexpressing NTR assessed as inhibition of parasite growth; type: functional, organism-based
[6] = tested on: Trypanosoma brucei brucei; assay: Antitrypanosomal activity against bloodstream form of wild type Trypanosoma brucei brucei S427 trypomastigotes assessed as inhibition of parasite growth; type: functional, organism-based
[7] = Microsomal stability in CD-1 mouse liver microsomes in presence of NADP measured up to 40 mins by LC-MS analysis; type: ADME, Microsome
How it was run: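 Compound incubated in duplicate with female CD-1 mouse microsomes at 37°C in 50 mM phosphate pH 7.4. Cofactors: 5 mM MgCl₂, 1 mM NADP, 0.4 U/mL G6PDH and 5 mM glucose-6-phosphate. […] Propranolol reference.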

[8] = Permeability of the compound in pH 7.4 Prisma HT buffer at 100 uM incubated for 4 hrs by PAMPA-BBB assay method; type: ADME; conditions: read-out: permeability
Leishmania donovani [9] = assay: Antileishmanial activity against wild type Leishmania donovani BOB (MHOM/SD/62/1S-CL2D) promastigotes assessed as inhibition of parasite growth incubated for 72 hrs by resazurin dye based assay; type: functional, organism-based
How it was run: (§2)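 LdBOB promastigotes grown at 26 °C in modified M199; NTR1- or NTR2-overexpressing lines kept under nourseothricin (100 µg/mL). Triplicate cultures seeded at 5×10^4 parasites/mL with drug for 72 h; 50 µM resazurin added, fluorescence (ex 528/em 590 nm) read after a further 4 h.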

Leishmania donovani [10] = assay: Antileishmanial activity against Leishmania donovani BOB (MHOM/SD/62/1S-CL2D) promastigotes overexpressing NTR1 assessed as inhibition of parasite growth incubated for 72 hrs by resazurin dye based assay; type: functional, organism-based; how it was run: as §2
Leishmania donovani [11] = assay: Antileishmanial activity against Leishmania donovani BOB (MHOM/SD/62/1S-CL2D) promastigotes overexpressing NTR2 assessed as inhibition of parasite growth incubated for 72 hrs by resazurin dye based assay; type: functional, organism-based; how it was run: as §2
Leishmania donovani [12] = assay: Selectivity index, ratio of EC50 for wild type Leishmania donovani BOB (MHOM/SD/62/1S-CL2D) promastigotes to EC50 for Leishmania donovani BOB (MHOM/SD/62/1S-CL2D) promastigotes overexpressing NTR1; type: functional
[13] = tested on: Trypanosoma brucei brucei; assay: Selectivity index, ratio of EC50 for bloodstream form of wild type Trypanosoma brucei brucei S427 trypomastigotes to EC50 for blood stream form of Trypanosoma brucei brucei S427 trypomastigotes overexpressing NTR; type: functional
Plasma proteins = assay: Plasma protein binding incubated for 4 hrs by LCMS analysis
[14] = as §1; type: cell-based; conditions: HepG2 cells

Compound	EC50 (Leishmania infantum) [µM]	EC50 [1] [nM]	CC50 (HepG2) [µM]	selectivity ratio [2]	Activity [3] [V]	other results
O=c1[nH]c2ccc(C(F)(F)F)cc2cc1Br	> 100	> 50000	> 100			
O=c1ccc2cc(Br)cc([N+](=O)[O-])c2[nH]1	11.6	70	27.9	399	-0.4	
CSc1ccc(OCc2ncc([N+](=O)[O-])n2C)cc1 [FEXINIDAZOLE]	3.4	400	> 200	> 500		half-life [4]: 48 min; EC50 (Trypanosoma cruzi): 3000 nM
O=c1ccc2cc(C(F)(F)F)ccc2[nH]1	> 100	> 50000	> 100			
Nc1cc(C(F)(F)F)cc2cc(Br)c(=O)[nH]c12	> 100	8700	> 100	> 11		
O=C(Cn1ccnc1[N+](=O)[O-])NCc1ccccc1 [BENZNIDAZOLE]						EC50 (Trypanosoma cruzi): 500 nM
O=c1[nH]c2c([N+](=O)[O-])cc(C(F)(F)F)cc2cc1Br	3.9	200	41.3	206	-0.36	EC50 [5]: 900 nM; EC50 [6]: 6.7 µM; t1/2 [7]: > 40 min; Papp at 4 h, 100 µM [8]: 45 ×10⁻⁶ cm/s; EC50 (Leishmania donovani [9]): 4.1 µM; EC50 (Leishmania donovani [10]): 1200 nM; EC50 (Leishmania donovani [11]): 4.9 µM; Ratio EC50 (Leishmania donovani [12]): 3.5; Ratio EC50 [13]: 7; Activity (Plasma proteins): 99.4%
O=C(O)c1ccc(-c2cc3cccc([N+](=O)[O-])c3[nH]c2=O)cc1	> 100	1500		80	-0.56	EC50 [5]: 4200 nM; EC50 [6]: 5.4 µM; CC50 at 72 h [14]: 120 µM
O=c1ccc2cc(C(F)(F)F)cc([N+](=O)[O-])c2[nH]1	18.5	1700	41.3	24	-0.39	
O=C(O)c1ccc(-c2cc3cc(Br)cc([N+](=O)[O-])c3[nH]c2=O)cc1	8	200	60.4	302	-0.4	EC50 [5]: 100 nM; EC50 [6]: 4 µM; t1/2 [7]: > 40 min; Papp at 4 h, 100 µM [8]: 1.27 ×10⁻⁶ cm/s; EC50 (Leishmania donovani [9]): 2 µM; EC50 (Leishmania donovani [10]): 1300 nM; EC50 (Leishmania donovani [11]): 2.1 µM; Ratio EC50 [13]: 40
O=c1[nH]c2c([N+](=O)[O-])cc(Cl)cc2cc1Cl	6.2	100	24.3	243	-0.37	
O=c1[nH]c2c([N+](=O)[O-])cc(C#CCO)cc2cc1Cl	8.9	1000	30.9	31		
